In the library only some 2.3% were active in any assay of this set; here they are far more common.
FN deposit inh: inhibitors of fibronectin matrix deposition, primary screen, AH1F cells, Alexa488-fibronectin fluorescence, plate reader | AH1F fibroblasts, overnight | inhibition, % at 12.6 µM | 0.086% of 350,000 active | AID 743247, 2014;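 active = mean inhibition across replicates of 30% or more, regardless of how many single replicates reach that level; inconclusive = mean under 30% yet at least half of replicates reach 30%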
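Schedule: 1 h cell adhesion before compound, then overnight fibronectin incubation; test system: AH1F fibroblast monolayer depositing Alexa488-labelled fibronectin into matrix; quantity: 10000 AH1F cells per well; probe or stimulus: fluorescent fibronectin at 24 nM final; signal: fluorescence, ex 485 nm, em 525 nm; evaluation: percent inhibition as loss of matrix-bound fibronectin fluorescence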
PGC1a acetyl inh: inhibitors of PGC1a acetylation signal, primary screen, cell-based, U2OS, AlphaScreen, inhibitor mode | AlphaScreen anti-acetyl-lysine; with virally co-expressed GCN5 acetyltransferase | inhibition, % at 15.6 µM | 0.17% of 350,000 active;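 active = every replicate shows inhibition of at least 40%; inconclusive = mean inhibition at least 40% but some replicate below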
EWS-Fli inh: EWS/Fli-driven NR0B1 reporter inhibitors, primary screen, A673 cells, NR0B1 luciferase, luminescence, MLPCN library; viability-normalised; inhibition, % at 12.6 µM; 0.67% of 350,000 active;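 active = mean inhibition of at least 50% after viability correction, with every replicate also passing that limit; inconclusive = mean reaches 50% but only one of two replicates passes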;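 note: firefly luciferase signal divided by Alamar Blue viability fluorescence both relative to DMSO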
F508del corr: F508del CFTR correction, initial screen, CFBE line, single point. CFBE cells, YFP halide quenching; stimulated with forskolin plus potentiator P3; % fluorescence drop versus neutral controls. activity (quench increase), % at 7.58 µM. 0.36% of 350,000 active. AID 720511, 2013;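 active = mean added fluorescence quench of at least 8% versus neutral control, with both replicates also reaching 8%; inconclusive = only one of the mean or replicate conditions met; inactive = mean below 8% and not both replicates reaching 8%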;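 note: cells transiently co-express mutant CFTR-F508del with the halide-sensitive YFP; corrector assay measuring rescue of mutant channel to the surface after 24 h compound exposure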
PAX8 reporter: inhibitors of PAX8-driven TPO luciferase reporter, primary screen, RMG-I cells, single concentration. AID 652154, 2013. SteadyGlo, 24 h. inhibition, % at 12.6 µM. 1.2% of 360,000 active;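 active = mean replicate inhibition at least 60% with every replicate also reaching 60%; inconclusive = only one of the two criteria is met; inactive = mean below 60% and not all replicates reaching 60%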;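 note: luciferase light reporting Pax8 driven TPO promoter activity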
Env fusion inh: inhibitors of HIV-1 Env-driven cell-cell fusion, primary screen, HeLa-JRFL effector, CEM21 target cells, luciferase | inhibition, % at 12.3 µM | 1.1% of 360,000 active | AID 651610, 2012;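 active = mean replicate inhibition score of at least 50 and every replicate individually at or above 50; inconclusive = only one of the two criteria met; inactive = mean below 50 and not all replicates reaching 50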
Of the large screens only hits and unclear results are named; the others gave an inactive call; ! = not confirmed by another sample; [ ] = dose if it differs, or a comment.

O=S(=O)(N[C@H]1CC[C@H](CCn2cc(-c3cccc(F)c3)nn2)O[C@H]1CO)c1ccc(F)cc1	none (no result: PAX8 reporter)
C[C@@H]1CN([C@@H](C)CO)C(=O)c2cc(C#Cc3cccc(F)c3)cnc2O[C@H]1CN(C)Cc1ccccn1	none (no result: PAX8 reporter)
Cc1ccc(S(=O)(=O)N(C)C)cc1NC(=O)COc1ccccc1C(=O)Nc1ccccc1	Env fusion inh 74 (no result: PGC1a acetyl inh)
C[C@@H]1CCc2cnnn2COC[C@H](Cc2ccccc2)NC1=O	none (no result: PGC1a acetyl inh, EWS-Fli inh, F508del corr, PAX8 reporter, Env fusion inh)
C[C@H](CO)N1C[C@H](C)[C@H](CN(C)S(=O)(=O)c2cccs2)Oc2c(NC(=O)Nc3ccc(F)cc3)cccc2C1=O	PAX8 reporter 68
Cc1ccc(/C=C/C(=O)N2CCN(c3cccc(C(F)(F)F)c3)CC2)cc1	PAX8 reporter 89 (no result: PGC1a acetyl inh, F508del corr)
CCOC(=O)c1cccc(NC(=O)Nc2ccc(OCC)cc2)c1	EWS-Fli inh 84 (no result: PGC1a acetyl inh)
C/C=C/c1ccc2c(c1)O[C@@H](CN(C)CC1CC1)[C@@H](C)CN([C@H](C)CO)S2(=O)=O	none (no result: PAX8 reporter)
COc1ccc(NC(=O)c2nn(C34CC5CC(CC(C5)C3)C4)cc2[N+](=O)[O-])cc1	PAX8 reporter 128.3 (no result: PGC1a acetyl inh, Env fusion inh)
N#C[C@H]1[C@@H](c2ccc(C#Cc3ccc(F)cc3)cc2)[C@H](CO)N1C(=O)C1CCCC1	PAX8 reporter 87
C[C@H](NC(=O)C[C@H]1CC[C@@H](NC(=O)Nc2ccc3c(c2)OCO3)[C@@H](CO)O1)c1ccccc1	none
COc1ccc(C=NNC(=O)CCCC(=O)NN=Cc2ccc(OC)c(O)c2)cc1O	F508del corr 15 (no result: Env fusion inh)
CC=Cc1ccc2n(c1=O)C[C@@H]1[C@@H](CO)[C@H](C(=O)N3CCCCC3)N(C(=O)CC)[C@H]21 (mixture of isomers)	none (no result: FN deposit inh, PGC1a acetyl inh, F508del corr, PAX8 reporter, Env fusion inh)
C[C@@H]1CCCCO[C@H](CN(C)S(=O)(=O)c2ccc(Cl)cc2)[C@@H](C)CN([C@@H](C)CO)C(=O)c2cc(NC(=O)Nc3ccc(F)cc3)ccc2O1	PAX8 reporter 66
CCNC(=O)[C@H]1[C@H](CO)[C@H]2Cn3c(ccc(C4=CCCC4)c3=O)[C@@H]1N2Cc1ccncc1	none (no result: FN deposit inh, PGC1a acetyl inh, PAX8 reporter, Env fusion inh)
C[C@@H]1CN([C@H](C)CO)S(=O)(=O)c2ccc(C#CC3CCCC3)cc2O[C@@H]1CN(C)Cc1cncnc1	none
O=c1c(Cl)c(N2CCCCC2)cnn1-c1nc2ccccc2[nH]1	none (no result: EWS-Fli inh, F508del corr, PAX8 reporter)
Cc1ccc(S(=O)(=O)Nc2cccc(-c3ccc4nncn4n3)c2)cc1	EWS-Fli inh 57
c1ccc(CNc2ncnc3ccccc23)cc1	Env fusion inh 106.4!
COCC(=O)N1CC2(CCN(Cc3ccc(Cl)cc3)CC2)c2c([nH]c3cc(OC)ccc23)[C@H]1CO	none (no result: FN deposit inh, Env fusion inh)
CN(Cc1ccccc1)C(=O)c1ccccc1C(=O)OCC(=O)N(Cc1ccccc1)C(C)(C)C	none
O=C(NC(=S)Nc1ccc(N2CCCCC2)c(Cl)c1)c1ccc2c(c1)OCCO2	Env fusion inh 70 (no result: EWS-Fli inh, F508del corr)
Cc1cc(NC(=O)CS(=O)(=O)c2cn(Cc3cccc(F)c3)c3ccccc23)no1	Env fusion inh 73.2 (no result: EWS-Fli inh, F508del corr)
O=S(=O)(c1ccccc1F)N1CC[C@@H]2[C@H](CO)Nc3ccc(C4=CCCCC4)cc3[C@@H]21	PAX8 reporter 89 (no result: Env fusion inh)
CCOC(=O)c1cnc(-c2cccc(OC)c2)[nH]c1=O	none (no result: EWS-Fli inh, F508del corr, PAX8 reporter)
C[C@@H]1CN([C@@H](C)CO)S(=O)(=O)c2ccc(C#C[C@@H](C)O)cc2O[C@@H]1CN(C)Cc1ccc(-c2ccccc2)cc1	PAX8 reporter 77 (no result: FN deposit inh, Env fusion inh)
C[C@@H]1CN([C@@H](C)CO)C(=O)c2cc(NS(=O)(=O)c3ccc(Cl)cc3)ccc2O[C@@H](C)CCCCO[C@H]1CN(C)CC1CCCCC1	none (no result: FN deposit inh)
C[C@H](O)C#Cc1ccc([C@@H]2[C@@H](CO)N3CCCCN(S(=O)(=O)c4ccccc4)C[C@@H]23)cc1	none (no result: FN deposit inh, Env fusion inh)
C[C@@H]1CN([C@H](C)CO)C(=O)Cc2cc(NC(=O)NC3CCCCC3)ccc2O[C@H]1CN(C)Cc1ccc(C(F)(F)F)cc1	none (no result: PAX8 reporter)
COc1cccc(-c2ccc3c(c2)[C@@H]2[C@@H](CCN2S(=O)(=O)c2cccc(OC)c2)[C@@H](CO)N3)c1	FN deposit inh 38 (no result: Env fusion inh)
COc1ccc(N/C(N)=N/c2nc(CSc3nnc(C)s3)cc(=O)[nH]2)cc1	none
CC(C)NC(=O)Nc1ccc2c(c1)CC(=O)N([C@H](C)CO)C[C@@H](C)[C@@H](CN(C)Cc1ccc(C(F)(F)F)cc1)O2	none (no result: FN deposit inh, Env fusion inh)

Bioassay records: PubChem BioAssay, Broad Institute
